Hits are enriched below; roughly 2.7% of the tested compounds scored in any of these assays.
E-selectin induc = induces E-selectin expression in human endothelial cells; activation, % at 7.58 µM; AID 686992; P16581; HUVEC E-selectin immunofluorescence imaging; normalized: neutral wells 0, TNF-alpha wells 100; 260,000 compounds, 0.37% hits;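 active means mean E-selectin-positive cell signal at least 10% of the positive control, reached in at least 60% of replicates, without over 20% cell loss; inconclusive means no rule given, readout overlaps actives, possibly toxicity-flagged; inactive means the rest, including those meeting only one limit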
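Test system: HUVEC; input: 3,000 HUVEC/well; measured by: immunofluorescence imaging; read-out: % PE-positive cells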
FGF22 binding = binders of recombinant human FGF22 by thermal shift. AID 651658. activity (Tm shift, normalised), % at 9.99 µM. 340,000 compounds, 1.5% hits. Q9HCT0. SYPRO orange fluorescence; percent of sucrose octasulfate shift, DMSO zero;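 active means mean Tm shift, scaled 0 neutral to 100 positive control, at about 1.3% or above, every replicate too, limit read from the data; inconclusive means no clear call, values can overlap the other calls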
Target sequence (Q9HCT0 whole entry, looked up): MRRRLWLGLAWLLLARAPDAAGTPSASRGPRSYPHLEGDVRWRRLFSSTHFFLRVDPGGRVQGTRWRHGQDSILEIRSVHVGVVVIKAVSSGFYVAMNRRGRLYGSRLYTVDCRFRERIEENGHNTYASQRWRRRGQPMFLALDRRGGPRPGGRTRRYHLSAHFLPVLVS
CFTR F508del cor = CFTR F508del correction in bronchial cells; 350,000 compounds, 0.36% hits; CFBE cells, YFP halide quenching; stimulated with forskolin plus potentiator P3; % fluorescence drop versus neutral controls; activity (quench increase), % at 7.58 µM; AID 720511;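 active means mean added fluorescence quench of at least 8% versus neutral control, with both replicates also reaching 8%; inconclusive means only one of the mean or replicate conditions met; inactive means mean below 8% and not both replicates reaching 8%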;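 further: cells transiently co-express mutant CFTR-F508del with the halide-sensitive YFP; corrector assay measuring rescue of mutant channel to the surface after 24 h compound exposure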
HIV Env fusion = inhibitors of HIV Env-mediated cell fusion | HeLa-JRFL Env/CEM21 cell fusion, luciferase | inhibition, % at 12.3 µM | 360,000 compounds, 1.1% hits | AID 651610;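 active means mean replicate inhibition score of at least 50 and every replicate individually at or above 50; inconclusive means only one of the two criteria met; inactive means mean below 50 and not all replicates reaching 50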;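 further: 0% = plate neutral controls and 100% = maraviroc near 300 nM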
S100A4 MyoIIA = blocks human S100A4 binding to myosin IIA peptide | S100A4/TAMRA-MyoIIA peptide fluorescence polarization | inhibition, % at 10.7 µM | 360,000 compounds, 0.14% hits;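 active means mean inhibition of at least 70% across replicates, with every replicate also reaching that level; inconclusive means mean inhibition reaches 70% but some replicates fall short; inactive means mean inhibition below 70%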
Target sequence (P26447 whole entry, looked up): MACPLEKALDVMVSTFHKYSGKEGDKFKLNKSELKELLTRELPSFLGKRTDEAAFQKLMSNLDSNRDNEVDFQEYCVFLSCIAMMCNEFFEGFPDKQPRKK
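Assay system: human S100A4 monomer with TAMRA-labelled myosin IIA peptide / Buffer or medium: Calcium-containing HEPES buffer, pH 7.2 / Reagent: TAMRA-labelled myosin IIA heavy-chain peptide probe, 5 nM / Compound: one dose per compound / Timing: polarization read 5 min after assay mix addition, stable 5–60 min / Benchmarks: neutral control DMSO, positive control TFP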
Active calls of the source: *; u = inconclusive; x = no result given; [ ] = remark or other dose.

SMILES	E-selectin induc	FGF22 binding	CFTR F508del cor	HIV Env fusion	S100A4 MyoIIA
C[C@@H]1CN([C@H](C)CO)C(=O)c2cccc(NC(=O)C3CCCCC3)c2O[C@@H]1CN(C)S(=O)(=O)c1cccs1	0	0	-1	-5[16.7 µM]	13
C[C@@H]1CN([C@@H](C)CO)C(=O)c2cc(NS(=O)(=O)c3ccc(Cl)cc3)ccc2O[C@H]1CN(C)CC1CCCCC1	0	0	1	0[16.7 µM]	-15
CC(C)(C)c1ccc(C(=O)OCC(=O)N2CCC(c3ccccc3)=N2)cc1	-2	30*	-3	x	-13
COc1ccc(S(=O)(=O)N2C[C@H](O)COC[C@H]3O[C@H](CC(=O)NCCCN(C)C)CC[C@@H]32)cc1	0	-1	-1	x	-1
O=S(=O)(NC(CO)Cc1ccccc1)c1ccc(Br)cc1F (configuration not stated)	0	43*	1	u	0
C[C@H]1CN([C@@H](C)CO)C(=O)Cc2cc(NS(=O)(=O)c3ccccc3)ccc2O[C@H]1CN(C)Cc1ccc(C(F)(F)F)cc1	42*	0	2	x	-4
CN(C)c1ccc(C=c2c3cc([N+](=O)[O-])ccc3n3c2cc(-c2ccccc2)[n+]3C)cc1	218*	0	0	47	98*
COc1cc2oc(=O)cc(-c3cccc(-c4cccc(C)c4)c3)c2c(OC)c1OC	1	0	-2	57*	-2
CCn1cc(CN2CCN(Cc3cccc(OC)c3)C(CCO)C2)c(C)n1 (configuration not stated)	2	43*	2	10	1
C[C@H]1CN([C@@H](C)CO)C(=O)CCCn2cc(nn2)CO[C@@H]1CN(C)Cc1ccc2cccnc2c1	2	x	4	x	x
CNc1ccccc1NC(=O)CCn1c(=S)oc2ccccc21	0	0	-1	15	-1
CN1CCN(c2ccccc2NC(=O)c2cccc([N+](=O)[O-])c2)CC1	0	44*	2	-8	2
COc1cccc(CNC(=O)C2(C)CCCN2C(=O)C(C)C)c1 (configuration not stated)	0	0	-1	1	2
CCNC(=O)C[C@H]1CC[C@@H]2[C@@H](COc3ccc(NC(=O)Nc4cccc(OC)c4)cc3C(=O)N2C)O1	0	0	-1	59*[16.7 µM]	x
COc1ccc(S(=O)(=O)N(C)C[C@@H]2OCCCC[C@H](C)Oc3ccc(NS(=O)(=O)c4cn(C)cn4)cc3C(=O)N([C@@H](C)CO)C[C@H]2C)cc1	x	0	3	20[16.7 µM]	1
COCCn1c(N)c(Sc2ccc(C)cc2)c(=O)[nH]c1=O	11	0	3	10	-5
COc1ccc(S(=O)(=O)N(C)C[C@H]2Oc3ncc(-c4ccncc4)cc3C(=O)N([C@@H](C)CO)C[C@H]2C)cc1	0	-1	3	-8[16.7 µM]	90*
CCN(CC)C(=O)C1=C(C)N(Cc2ccc(F)cc2)C(=O)C(CC(=O)NCc2cccs2)C1 (configuration not stated)	12	0	0	-6	0
CC(C)NC(=O)N(C)C[C@@H]1Oc2c(NC(=O)c3cnccn3)cccc2C(=O)N([C@H](C)CO)C[C@@H]1C	18	0	0	x	-5
C[C@@H]1CN([C@H](C)CO)C(=O)c2cc(NC(=O)Nc3ccccc3)ccc2O[C@H]1CN(C)Cc1ccc(-c2ccccc2)cc1	0	0	-1	17[16.7 µM]	2
CCOC(=O)N1CCC(n2c(SCC(=O)OCc3ccccc3)nc3ccsc3c2=O)CC1	x	x	x	97*	x
OC1(c2cccs2)CN(c2ccccc2)C2=[N+]1CCCC2 (configuration not stated)	4	43*	0	5	-4
CCC(=O)N1C[C@@H](C)[C@H](OC)CN(C)C(=O)c2ccc(NC(=O)Nc3ccccc3)cc2OC[C@H]1C	0	0	1	x	4
CSc1cc(-c2ccccc2)[nH]c(=O)c1C#N	0	0	-2	1	1
COC(=O)c1cc2c(c3c4cc(OC)ccc4n(S(=O)(=O)c4ccccc4)c13)C(=O)N(C)C2	0	0	1	65*	-3
SMILES	E-selectin induc	FGF22 binding	CFTR F508del cor	HIV Env fusion	S100A4 MyoIIA
CC/C(=C\C1CCCCC1)C(NP(=O)(c1ccccc1)c1ccccc1)c1ccccc1 (configuration not stated)	0	0	-1	107*	0
CCCNC(=O)Nc1ccc2c(c1)OC[C@H](C)N(CCC)C[C@@H](C)[C@@H](OC)CN(C)C2=O	0	0	0	-4[16.7 µM]	11
CCCc1cc(C(=O)Nc2cc(C)nn2-c2ccccc2)no1	0	0	3	60*	0
CN(C)CC(=O)Nc1ccc2c(c1)[C@@H]1C[C@@H](CC(=O)N(C)C)O[C@@H](CO)[C@@H]1O2	-1	0	1	x	-5
Cc1ccc(/C=C/C(=O)O)cc1S(=O)(=O)NCc1ccco1	0	43*	-2	4	-17
C[C@H](NC(=O)[C@H]1[C@H](CO)[C@H]2Cn3c(ccc(-c4cccnc4)c3=O)[C@H]2N1C)c1ccccc1	0	0	0	x	-8
Cc1ccc(S(=O)(=O)N(C)C[C@H]2Oc3ccc(NS(C)(=O)=O)cc3CC(=O)N([C@H](C)CO)C[C@H]2C)cc1	-11	0	-1	13[16.7 µM]	2
CCOc1ccc(OCc2cccc(C(=O)N/N=C/c3cccnc3)c2)cc1	x	x	x	69*	x
COc1ccc(CN(C)C[C@H]2OCCCC[C@H](C)Oc3ccc(NC(=O)Nc4cccc5ccccc45)cc3C(=O)N([C@H](C)CO)C[C@H]2C)cc1	0	-1	-1	29[16.7 µM]	-5
COc1cc(OC)cc(C(=O)NCC(=O)OCC(=O)/C=C2/N(C)c3ccccc3C2(C)C)c1	x	43	1	2	-45
CC(C)[C@H](NC(=O)OCc1ccccc1)C(=O)OCC(=O)NCc1ccco1	2	43*	0	x	-1
Cc1cccc(COC[C@H](Cc2ccccc2)N2CCN(C(=O)c3cc(Cl)cc(Cl)c3)CCC2=O)c1	-7	0	0	92*	-3
Cc1cc(OCCOCCNCc2ccccc2)ccc1C(C)C	x	0	0	93*	5
CN(C)Cc1ccccc1CNC(=O)c1ccc(Cl)c(S(=O)(=O)NC2CC2)c1	0	43*	4	-17	-1
C[C@@H]1C=C(C(=O)N2CCCCCCC2)O[C@H](OCc2ccc(CO)cc2)C1	x	0	0	19[16.7 µM]	-9
C[C@H]1CN([C@@H](C)CO)C(=O)c2cc(NS(=O)(=O)c3cccs3)ccc2O[C@@H]1CN(C)S(=O)(=O)c1ccc(F)cc1	0	0	0	-9[16.7 µM]	-4
O=C(O)C[C@@H]1C=C[C@H](NC(=O)Nc2ccccc2)[C@H](CO)O1	0	0	-2	58*[16.7 µM]	2
C[C@H](CO)N1C[C@H](C)[C@H](CN(C)Cc2ccc(C(=O)O)cc2)Oc2ccc(NC(=O)Nc3ccc(F)cc3)cc2CC1=O	-6	0	3	17[16.7 µM]	11
O=C1NC2(CCCCC2)C(=O)N1Cc1cccc(C(F)(F)F)c1	x	43*	-2	-3	-9
CCOC(=O)[C@@H](C)N(C(=O)OC(C)(C)C)S(=O)(=O)N(Cc1ccccc1)[C@H](C(=O)OC)C(C)C	1	0	-2	85*	-2
O=C(CC1SC(N2CCCCC2)=NC1=O)Nc1ccc(C(=O)O)cc1 (configuration not stated)	x	0	1	4	-1
Cc1cccc(-n2cnc3cc(C(=O)NCCN4CCOCC4)ccc32)c1	0	0	2	14	-4
COc1ccccc1/C=C(/NC(=O)c1ccccc1)C(=O)NCCN1CCOCC1	0	44*	1	-6	-8
COc1cccc2c1OCC(C(=O)O)C2 (configuration not stated)	x	43*	-1	1	1
